Assay results reported in ChEMBL document CHEMBL4414638, “Structure-Activity Relationship of Peptide-Conjugated Chloramphenicol for Inhibiting Escherichia coli” (J Med Chem, 2019).
Converted amounts (≈) assume the structure as drawn. Values belong to the molecule of their own block, whether it stands above or below them. The source made the active and inactive calls. The calls are words filed in the database; no cut-off is given here.

How the values were obtained:
[1] = system: Escherichia coli; assay: Antibacterial activity against yfbB gene deficient Escherichia coli assessed as reduction in bacterial growth at 0.1 to 100 uM incubated for 16 hrs; type: functional, organism-based
[2] = system: Escherichia coli; assay: Antibacterial activity against ompF gene deficient Escherichia coli assessed as reduction in bacterial growth at 0.1 to 100 uM incubated for 16 hrs; type: functional, organism-based
[3] = system: Escherichia coli; assay: Antibacterial activity against yqiA gene deficient Escherichia coli assessed as reduction in bacterial growth at 0.1 to 100 uM incubated for 16 hrs; type: functional, organism-based
[4] = system: Escherichia coli; assay: Antibacterial activity against frsA gene deficient Escherichia coli assessed as reduction in bacterial growth at 0.1 to 100 uM incubated for 16 hrs; type: functional, organism-based
[5] = Drug metabolism in human serum assessed as formation of chloramphenicol at 200 uM at 37 degC after 2 hrs by LC-MS analysis relative to control
[6] = system: Escherichia coli; assay: Antibacterial activity against ydgR gene deficient Escherichia coli assessed as reduction in bacterial growth at 0.1 to 100 uM incubated for 16 hrs; type: functional, organism-based
[7] = system: Escherichia coli; assay: Antibacterial activity against Escherichia coli K-12 assessed as reduction in bacterial growth incubated for 16 hrs in absence of porcine liver esterase; type: functional; settings: K-12, 16 h
[8] = system: HEK293; assay: Cytotoxicity in human HEK293 cells assessed as reduction in cell viability at 20 uM […] relative to chloramphenicol; type: cell-based; settings: hek293, 20 µM
[9] = system: Escherichia coli; assay: Antibacterial activity against ypfH gene deficient Escherichia coli assessed as reduction in bacterial growth at 0.1 to 100 uM incubated for 16 hrs; type: functional, organism-based
[10] = Drug metabolism in human HepG2 cells lysates assessed as esterase-mediated drug hydrolysis at 200 uM incubated up to 24 hrs by HPLC analysis; type: ADME, subcellular, Lysate; settings: hepg2, 24 h
[11] = system: Escherichia coli; assay: Antibacterial activity against fepA gene deficient Escherichia coli assessed as reduction in bacterial growth at 0.1 to 100 uM incubated for 16 hrs; type: functional, organism-based
[12] = system: Escherichia coli; assay: Antibacterial activity against Escherichia coli K-12 assessed as reduction in bacterial growth incubated for 16 hrs in presence of porcine liver esterase; type: functional; settings: K-12, 16 h
[13] = Drug metabolism in Escherichia coli K-12 lysates assessed as esterase-mediated drug hydrolysis by measuring apparent first-order rate constant at 200 uM incubated up to 24 hrs by HPLC analysis; type: ADME, subcellular, Lysate; settings: escherichia coli k-12, isolated protein
[14] = Cytotoxicity in human HS5 cells assessed as reduction in cell viability at 20 uM to 2 mM incubated up to […]rs relative to chloramphenicol; type: cell-based
[15] = Drug metabolism in human serum assessed as formation of chloramphenicol at 200 uM at 37 degC after 24 hrs by LC-MS analysis relative to control
[16] = system: Escherichia coli; assay: Antibacterial activity against acrA gene deficient Escherichia coli assessed as reduction in bacterial cell viability at 0.1 to 100 uM incubated for 16 hrs relative to control; type: functional
[17] = system: Escherichia coli; assay: Antibacterial activity against yjfP gene deficient Escherichia coli assessed as reduction in bacterial growth at 0.1 to 100 uM incubated for 16 hrs; type: functional, organism-based
[18] = system: Escherichia coli; assay: Antibacterial activity against yeiG gene deficient Escherichia coli assessed as reduction in bacterial growth at 0.1 to 100 uM incubated for 16 hrs; type: functional, organism-based
[19] = Drug metabolism in Escherichia coli K-12 lysates assessed as esterase-mediated drug hydrolysis at 200 uM incubated up to 24 hrs by HPLC analysis; type: ADME, subcellular, Lysate; settings: escherichia coli k-12, isolated protein
[20] = system: Escherichia coli; assay: Antibacterial activity against ybfF gene deficient Escherichia coli assessed as reduction in bacterial growth at 0.1 to 100 uM incubated for 16 hrs; type: functional, organism-based
[21] = system: Escherichia coli; assay: Antibacterial activity against bioH gene deficient Escherichia coli assessed as reduction in bacterial growth at 0.1 to 100 uM incubated for 16 hrs; type: functional, organism-based
[22] = system: Escherichia coli; assay: Antibacterial activity against Escherichia coli K-12 assessed as reduction in bacterial growth incubated for 16 hrs; type: functional; settings: K-12, 16 h
[23] = system: HEK293; assay: Cytotoxicity in human HEK293 cells assessed as reduction in cell viability at 0.5 uM […] relative to chloramphenicol; type: cell-based; settings: hek293, 0.5 µM
[24] = Cytotoxicity in human HS5 cells assessed as reduction in cell viability at 0.5 to 50 uM incubated […] relative to chloramphenicol; type: cell-based
Outline: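 HS-5 cells were exposed for 24 h to conjugates and chloramphenicol at 20, 200 or 2000 μM, or to comparator antibiotics at 0.5, 5 or 50 μM, and cell viability was then read.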

SMILES: O=C(CCC(=O)OC[C@@H](NC(=O)C(Cl)Cl)[C@H](O)c1ccc([N+](=O)[O-])cc1)NCC(=O)N[C@H](CO)C(=O)O
Activity [1]: inactive
Activity [2]: Active
Activity [3]: inactive
Activity [4]: inactive
Drug metabolism [5]: Metabolite_Detected
Activity [6]: Active
MIC [7]: 20 µM (≈ 11.3 µg/mL)
Activity [8]: Toxic
Activity [9]: inactive
Drug metabolism [10]: Metabolite_Detected
Activity [11]: Active
MIC [12]: 20 µM
K [13]: 3.763 h⁻¹
Activity [14]: Non-Toxic
Drug metabolism [15]: Metabolite_Detected
Activity [16]: 30%
Activity [17]: inactive
Activity [18]: inactive
Drug metabolism [19]: Metabolite_Detected
Activity [20]: inactive
Activity [21]: inactive
MIC [22]: 20 µM

Drug metabolism [5]: Metabolite_Detected
Drug metabolism [15]: Metabolite_Detected
MIC [22]: 20 µM
SMILES: NCCCC[C@H](NC(=O)CNC(=O)CCC(=O)OC[C@@H](NC(=O)C(Cl)Cl)[C@H](O)c1ccc([N+](=O)[O-])cc1)C(=O)O
Activity [8]: Toxic
Activity [14]: Non-Toxic

Drug metabolism [5]: Metabolite_Detected
Drug metabolism [15]: Metabolite_Detected
MIC [22]: 20 µM
SMILES: O=C(CCC(=O)OC[C@@H](NC(=O)C(Cl)Cl)[C@H](O)c1ccc([N+](=O)[O-])cc1)NCC(=O)NCC(=O)N[C@H](Cc1ccccc1)C(=O)O
Activity [8]: Toxic
Activity [14]: Non-Toxic

MIC [22]: 0.6 µg/mL
SMILES: CC[C@H]1OC(=O)[C@H](C)C(=O)[C@H](C)[C@@H](O[C@@H]2O[C@H](C)C[C@H](N(C)C)[C@H]2O)[C@](C)(OC)C[C@@H](C)C(=O)[C@H](C)[C@H]2N(CCCCn3cnc(-c4cccnc4)c3)C(=O)O[C@]12C [TELITHROMYCIN]
Activity [23]: Toxic
Activity [24]: Non-Toxic

SMILES: COc1cc(Cc2cnc(N)nc2N)cc(OC)c1OC [TRIMETHOPRIM]
Activity [23]: Toxic
Activity [24]: Non-Toxic
MIC [22]: 1 µg/mL

SMILES: O=C(O)c1cn(C2CC2)c2cc(N3CCNCC3)c(F)cc2c1=O [CIPROFLOXACIN]
Activity [23]: Toxic
Activity [24]: Non-Toxic

SMILES: NCCCC[C@@H](NC(=O)[C@@H](CCCCN)NC(=O)CCC(=O)OC[C@@H](NC(=O)C(Cl)Cl)[C@H](O)c1ccc([N+](=O)[O-])cc1)C(=O)O
Activity [1]: inactive
Activity [2]: Active
Activity [3]: inactive
Activity [4]: inactive
Activity [6]: Active
MIC [7]: 200 µM (≈ 136 µg/mL)
Activity [9]: inactive
Drug metabolism [10]: Metabolite_Detected
Activity [11]: Active
MIC [12]: 100 µM
K [13]: 0.317 h⁻¹
Drug metabolism [15]: Metabolite_Detected
Activity [16]: 20%
Activity [17]: inactive
Activity [18]: inactive
Drug metabolism [19]: Metabolite_Detected
Activity [20]: inactive
Activity [21]: inactive
MIC [22]: 200 µM
